Consider 13 compounds from ChEMBL document CHEMBL1131528, “Effect of steroids on DNA synthesis in an in vitro replication system: initial quantitative structure-activity relationship studies and construction of a non-estrogen receptor pharmacophore” (J Med Chem, 1998).

The test system of experiment [1] is Nucleic Acid. The experiment in a line: (§1) The compound was tested in vitro for its ability to initiate DNA replication. As to conditions: Homo sapiens. The class given is functional. The method in brief: (§2)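 Steroid dissolved in 100% ethanol, diluted with water (final ethanol ≤0.1%), tested at 10 nM in a HeLa cell extract in vitro replication system (extracts estrogen and progesterone receptor-negative) with plasmid template pX24 (hamster DHFR origin) or 30.4 (random human cDNA fragment). Compound preincubated with template DNA and precursor nucleotides, then remaining components added to start replication. DNA purified; synthesis measured by DpnI resistance assay with phosphoimager densitometry; expressed as % of untreated control, mean ± SD of at least two experiments.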

In experiment [2] the test system is Nucleic Acid. Described as §1. Type of experiment: nucleic-acid assay. As to conditions: Homo sapiens. The method in brief: as §2

Consider `C[C@]12CC[C@@H]3c4ccc(O)cc4CC[C@H]3[C@@H]1CC(=O)[C@@H]2O`, for which, in the experiment on Nucleic Acid [1], the DNA is 99%.

`C[C@]12CC[C@@H]3c4ccc(O)cc4CC[C@H]3[C@@H]1C[C@H](O)[C@H]2O` came in with a DNA with Nucleic Acid [1] of 200%.

With `C[C@]12CC[C@H]3C(CCC4=CC(=O)CC[C@@]43C)[C@@H]1CC[C@@H]2O` (single isomer, unassigned), the DNA in the experiment on Nucleic Acid [1] was 72%.

Consider `C[C@]12CC[C@@H]3c4cc(O)c(O)cc4CC[C@H]3[C@@H]1CCC2=O`, for which the DNA in the experiment with Nucleic Acid [2] stood at 92%.

On to `COc1c(O)ccc2c1CC[C@@H]1[C@@H]2CC[C@]2(C)C(=O)CC[C@@H]12`, for which the DNA in the experiment on Nucleic Acid [2] was 53%.

`C[C@]12CC[C@@H]3c4cc(O)c(O)cc4CCC3[C@@H]1CC[C@@H]2O` (single isomer, unassigned) came in with a DNA with Nucleic Acid [1] of 52%.

`C[C@]12CC[C@@H]3c4ccc(O)cc4CC[C@H]3[C@@H]1CCC2=O` registered a DNA with Nucleic Acid [2] of 108%.

Turning to `C[C@]12CC[C@@H]3c4ccc(O)cc4CC[C@H]3[C@@H]1C[C@@H](O)C2=O`, in the experiment with Nucleic Acid [2], the DNA is 150%.

The compound `C[C@]12CC[C@@H]3c4ccc(O)c(O)c4CCC3[C@@H]1CC[C@@H]2O` (single isomer, unassigned) yielded a DNA in the experiment with Nucleic Acid [1] of 53%.

`COc1ccc2c(c1OC)CC[C@@H]1[C@@H]2CC[C@]2(C)C(=O)CC[C@@H]12` returned a DNA in the experiment with Nucleic Acid [2] of 63%.

As to `C[C@]12CC[C@@H]3c4ccc(O)cc4CC[C@H]3[C@@H]1C[C@@H](O)[C@@H]2O`, the results for the DNA in the experiment with Nucleic Acid [2] and in the experiment with Nucleic Acid [1] were 118% and 144%, respectively.

In the case of `C[C@]12CC[C@@H]3c4ccc(O)cc4CC[C@H]3[C@@H]1C[C@@H](O)[C@H]2O`, the DNA with Nucleic Acid [1] is 103%.

In the experiment on Nucleic Acid [2], `CC(=O)[C@H]1CC[C@H]2[C@@H]3CCC4=CC(=O)CC[C@]4(C)[C@H]3CC[C@]12C` yielded a DNA of 115%.
